In PMC7325368 (Journal of Clinical Oncology, 2020):
Values joined by “and” are separate entries in the source; they are usually repeats but may differ in a detail not shown here. Equal entries are not always repeated. Where two headings read alike, the source gives them in different places.

Experiments:
B-RAF–mutated melanoma = conditions: patients with B-RAF–mutated melanoma ref 12, 33; cited from earlier work
[1] = Plasma pharmacokinetics in patients; assay type: in vivo; conditions: human
Method in brief: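 Oral test compound given as a single dose on cycle 1, day 1, then a 2-day treatment-free period for single-dose PK sampling, then once daily on days 4–24 and continuously in 21-day cycles. Doses were 10–60 mg. Plasma was sampled at prespecified time points on cycle 1, day 1 and cycle 2, day 1. Accumulation ratios for Cmax, AUC0-9 and AUC0-24 were taken as cycle 2/cycle 1.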

[2] = test system: tumor FDG uptake in patients with solid tumors; assay: FDG-PET-CT scans; assay type: in vivo, human
Method in brief: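 Exploratory FDG uptake measured by FDG-PET-CT at screening and again on cycle 2, day 1 (± 3 days) in patients receiving the oral test compound once daily in 21-day cycles. Each patient's on-treatment uptake category was compared with the baseline scan.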

[3] = test system: B-RAF–mutated solid tumors; assay: Antitumor activity; assay type: in vivo, human
[4] = test system: patients with advanced/metastatic solid tumors; assay: Safety and tolerability; assay type: in vivo, human
[5] = test system: EGFR, DDR1, DDR2, EPHA3, FLT3, VEGFR2, ABL1, RET, EPHGA7, EPHB2, MNK2, and ZAK; conditions: EPHGA7, EPHB2, MNK2, ZAK ref 15; cited from earlier work
[6] = test system: K-RAS/N-RAS–mutated solid tumors; assay: Antitumor activity; assay type: in vivo, human
[7] = test system: B-RAF– or K-RAS/N-RAS–mutated solid tumors; assay type: in vivo, human
Method in brief: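 Oral test compound once daily: escalation cohorts at 5–60 mg; expansion at 30 mg/d in 21-day cycles in patients with B-RAF or K-RAS/N-RAS mutations. Treatment continued until unacceptable toxicity or withdrawal, with treatment beyond progression allowed if clinically beneficial. Response and stable disease scored per RECIST v1.1, investigator-assessed in expansion. Time-to-event end points summarized by Kaplan-Meier estimators.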

VEGFR2 = conditions: inhibition of VEGFR2 ref 15; cited from earlier work
[8] = cycle 2, day 1, 34 patients (7 missing postbaseline results)
[9] = cycle 2, day 1 vs baseline, 1 patient
[10] = B-RAF^mut patients (n = 53), both phases
[11] = Dose Expansion (n = 96), 30 mg/d
[12] = K-RAS^mut/N-RAS^mut patients (n = 66), both phases

CCCS(=O)(=O)Nc1ccc(F)c(C(=O)c2c[nH]c3ncc(-c4ccc(Cl)cc4)cc23)c1F [vemurafenib]
ORR (B-RAF–mutated melanoma): 48%

O=C1CCc2c(Oc3ccc4c(c3)[C@@H]3[C@H](O4)[C@H]3c3nc4ccc(C(F)(F)F)cc4[nH]3)ccnc2N1 [lifirafenib]
half-life ([1]; oral): 15 to 59 h
Tmax ([1]; po): 3 h
Patients with high FDG uptake [2, 8]: 15 patients
Patients with low FDG uptake [2, 8]: 1 patient
Patients with moderate FDG uptake [2, 8]: 10 patients
Patients with no FDG uptake [2, 8]: 1 patient
Patients who changed from high to low FDG uptake [2, 9]: 2.9%
Patients who changed from low to no FDG uptake [2, 9]: 2.9%
Patients who changed from high to moderate FDG uptake ([2]; cycle 2, day 1 vs baseline, 7 patients): 20.6%
Patients with partial metabolic reduction per EORTC criteria ([2]; dose escalation): 11 patients
Patients with complete metabolic reduction ([2]; dose escalation, B-RAF mutation, 40 mg/d): 1 patient
Patients with partial/complete metabolic reductions by FDG-PET-CT scan ([2]; dose escalation, of 34 patients): 12 patients
Patients with partial/complete metabolic reduction who received ≥ 30 mg/d ([2]; of 12 patients with metabolic reductions): 11 patients
Patients with duration of treatment > 1 year ([3]; B-RAF mutations): 10 n
DCR ([3]; B-RAF^V600–mutated thyroid cancer (3 patients)): 100%
ORR ([3]; B-RAF^V600–mutated thyroid cancer, one of 3 patients confirmed PR): 33.3%
Best overall response (confirmed): CR [3, 10]: 1 (1.9) No. (%)
Best overall response (confirmed): NE/missing [3, 10]: 9 (17.0) No. (%)
Best overall response (confirmed): PD [3, 10]: 8 (15.1) No. (%)
Best overall response (confirmed): SD [3, 10]: 27 (50.9%) No. (%) and 27 (50.9) No. (%)
Disease control rate (CR + PR + SD) [3, 10]: 36 (67.9) No. (%)
Objective response rate (CR + PR) [3, 10]: 9 (17.0) No. (%)
Patients with confirmed PR ([3]; B-RAF–mutated thyroid cancer/PTC): 2 n
Patients with confirmed PR ([3]; human, in vivo): 1 n
Patients with dose interruptions/reductions as a result of drug toxicity ([4]; 40 mg/d, typically between days 13 and 28 of cycle 1): 70%
TEAE Abdominal pain, upper, Any Grade ([4]; Dose Escalation (n = 35)): 4 (11.4) No. (%)
TEAE Abdominal pain, upper, Grade ≥ 3 ([4]; Dose Escalation (n = 35)): 0 (0.0) No. (%)
TEAE Gastroesophageal reflux disease, Any Grade ([4]; Dose Escalation (n = 35)): 6 (17.1) No. (%)
TEAE Gastroesophageal reflux disease, Grade ≥ 3 ([4]; Dose Escalation (n = 35)): 0 (0.0) No. (%)
TEAE Musculoskeletal chest pain, Any Grade ([4]; Dose Escalation (n = 35)): 6 (17.1) No. (%)
TEAE Musculoskeletal chest pain, Grade ≥ 3 ([4]; Dose Escalation (n = 35)): 0 (0.0) No. (%)
TEAE Palmoplantar erythrodysesthesia syndrome, Any Grade ([4]; Dose Escalation (n = 35)): 11 (31.4) No. (%)
TEAE Palmoplantar erythrodysesthesia syndrome, Grade ≥ 3 ([4]; Dose Escalation (n = 35)): 2 (5.7) No. (%)
TEAE Upper respiratory tract infection, Any Grade ([4]; Dose Escalation (n = 35)): 6 (17.1) No. (%)
TEAE Upper respiratory tract infection, Grade ≥ 3 ([4]; Dose Escalation (n = 35)): 0 (0.0) No. (%)
TEAE Urinary tract infection, Any Grade ([4]; Dose Escalation (n = 35)): 4 (11.4) No. (%)
TEAE Urinary tract infection, Grade ≥ 3 ([4]; Dose Escalation (n = 35)): 0 (0.0) No. (%)
TEAE γ-Glutamyl transferase increase, Any Grade ([4]; Dose Escalation (n = 35)): 6 (17.1) No. (%)
TEAE γ-Glutamyl transferase increase, Grade ≥ 3 ([4]; Dose Escalation (n = 35)): 4 (11.4) No. (%)
TEAE Abdominal pain, upper, Any Grade [4, 11]: 8 (8.3) No. (%)
TEAE Abdominal pain, upper, Grade ≥ 3 [4, 11]: 2 (2.1) No. (%)
TEAE Gastroesophageal reflux disease, Any Grade [4, 11]: 4 (4.2) No. (%)
TEAE Gastroesophageal reflux disease, Grade ≥ 3 [4, 11]: 0 (0.0) No. (%)
TEAE Musculoskeletal chest pain, Any Grade [4, 11]: 7 (7.3) No. (%)
TEAE Musculoskeletal chest pain, Grade ≥ 3 [4, 11]: 0 (0.0) No. (%)
TEAE Palmoplantar erythrodysesthesia syndrome, Any Grade [4, 11]: 20 (20.8) No. (%)
TEAE Palmoplantar erythrodysesthesia syndrome, Grade ≥ 3 [4, 11]: 1 (1.0) No. (%)
TEAE Upper respiratory tract infection, Any Grade [4, 11]: 5 (5.2) No. (%)
TEAE Upper respiratory tract infection, Grade ≥ 3 [4, 11]: 0 (0.0) No. (%)
TEAE Urinary tract infection, Any Grade [4, 11]: 10 (10.4) No. (%)
TEAE Urinary tract infection, Grade ≥ 3 [4, 11]: 1 (1.0) No. (%)
TEAE γ-Glutamyl transferase increase, Any Grade [4, 11]: 4 (4.2) No. (%)
TEAE γ-Glutamyl transferase increase, Grade ≥ 3 [4, 11]: 4 (4.2) No. (%)
Time to occurrence of dose-limiting thrombocytopenia ([4]; after initial dosing, dose escalation): 2-3 weeks
Patients who experienced reversible DLTs ([4]; among patients eligible for DLT assessment (n = 31), dose escalation): 6 patients
DLT: grade 3 increased ALT ([4]; dose escalation): 1 n
DLT: grade 4 thrombocytopenia ([4]; dose escalation): 5 n
Grade ≥ 3 treatment-related TEAE fatigue ([4]; dose escalation): 11.4%
Grade ≥ 3 treatment-related TEAE hypertension ([4]; dose escalation): 11.4%
Grade ≥ 3 treatment-related TEAE thrombocytopenia ([4]; dose escalation): 14.3%
Patients with TEAEs that led to discontinuation ([4]; dose escalation (n = 35), five patients): 14.3%
Patients with grade ≥ 3 TEAEs (including DLTs) ([4]; dose escalation, 26 patients): 74.3%
Share of patients reporting grade ≥ 3 TEAEs ([4]; dose escalation, 40, 50, and 60 mg/d cohorts): 61.5%
Share of patients reporting grade ≥ 3 TEAEs ([4]; dose escalation, lower-dose cohorts): 38.5%
Dose-limiting thrombocytopenia that occurred at 40 and 60 mg/d ([4]; dose escalation, n = 2 each (eighty percent)): 4 of 5
Maximum tolerated dose (MTD) ([4]; dose escalation, once-daily oral dosing): 40 mg/day
Grade ≥ 3 treatment-related AE fatigue ([4]; dose expansion): 7.3%
Grade ≥ 3 treatment-related AE hypertension ([4]; dose expansion): 8.3%
Patients with TEAEs that led to discontinuation ([4]; dose expansion (n = 96), 19 patients): 19.8%
Patients with serious TEAEs ([4]; dose expansion (n = 96), 56 patients): 58.3%
Patients with grade ≥ 3 TEAEs ([4]; dose expansion (n = 96), 68 patients): 70.8%
Patients with AEs that led to a dose adjustment ([4]; dose expansion, fifty patients): 52%
Patients with TEAEs that led to death (considered unrelated to treatment) ([4]; dose expansion, four patients, 6 TEAEs): 4.2%
Cutaneous SCC or keratoacanthoma ([4]; during the entire study): not reported
DLTs that occurred at doses ≥ 40 mg/d ([4]; of 6 patients with DLTs, dose escalation): 5 patients
Time to platelet count recovery ([4]; platelet transfusion or prednisolone and withholding of lifirafenib): 6 to 20 days
IC50s relative to that for B-RAF^V600E [5]: ≤ 10 fold
Patients with confirmed PR ([6]; K-RAS codon 12–mutated NSCLC, 30 mg/d): 1 n
Patients with duration of treatment > 1 year ([6]; K-RAS mutations): 5 n
Patients with confirmed responses ([6]; K-RAS mutations, entire study): 2 patients
Responses ([6]; K-RAS/N-RAS–mutated colorectal cancer (n = 20)): No responses
Best overall response (confirmed): CR [6, 12]: 0 No. (%)
Best overall response (confirmed): NE/missing [6, 12]: 15 (22.7) No. (%)
Best overall response (confirmed): PD [6, 12]: 16 (24.2) No. (%)
Best overall response (confirmed): PR [6, 12]: 2 (3.0) No. (%)
Best overall response (confirmed): SD [6, 12]: 33 (50.0) No. (%)
Disease control rate (CR + PR + SD) [6, 12]: 35 (53.0) No. (%)
Objective response rate (CR + PR) [6, 12]: 2 (3.0) No. (%)
Patients with SD ([6]; K-RAS– or N-RAS–mutated CRC): Twelve
Patients with SD ([6]; K-RAS–mutated NSCLC (codon 12 mutated and K-RAS G13D, n = 1 each)): 2 patients
Patients with SD ([6]; K-RAS–mutated endometrial cancer (codon 12 mutated, n = 4; codon 2 mutated, n = 1)): 5 patients
Patients with confirmed PR ([6]; K-RAS–mutated endometrial cancer, 20 mg/d): 1 n
ORR ([6]; patients with K-RAS mutations, entire study): 3.4%
Patients with SD ([6]; patients with K-RAS mutations, entire study, 32 patients): 54.2%
Patients with confirmed clinical responses ([7]; dose escalation, n = 3, all had FDG-PET-CT responses): 8.6%
Median DoR ([7]; dose escalation, 95% CI, 6.8 to 31.7 months): 31.7 months
Median DoR ([7]; dose expansion, 95% CI, 1.9 months to not reached): 11.1 months
Median duration of SD ([7]; dose expansion, 95% CI, 3.5 to 4.9 months): 4.1 months
IC50 (VEGFR2): 108 nM

CC(C)(C)c1nc(-c2cccc(NS(=O)(=O)c3c(F)cccc3F)c2F)c(-c2ccnc(N)n2)s1 [dabrafenib]
DCR (B-RAF–mutated melanoma): 91%
ORR (B-RAF–mutated melanoma): 50%
